We go through one molecule from ChEMBL document CHEMBL4428115, “Molecular docking studies, biological and toxicity evaluation of dihydroisoquinoline derivatives as potential anticancer agents” (Bioorg Med Chem, 2016).

For test [1], the system named is MCF7. Kind of test: Antiproliferative activity against human MCF7 cells after 72 hrs by SRB assay. Conditions: MCF7, 72 h. The format is functional, cell-based. In a few lines: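 Adherent cells plated at 1 × 10^4 per well 24 h before treatment, then exposed 72 h to compounds diluted from 20 mg/mL DMSO stock (0.01–1000 µg/mL). Fixed in cold 50% TCA at 4°C for 1 h, stained with 0.4% sulforhodamine B, bound dye extracted with 10 mM Tris, OD at 540 nm. Triplicates, 3–5 experiments; IC50 per experiment, mean ± SD.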

Test [2] has as its system A498. Kind of test: Antiproliferative activity against human A498 cells. The format is functional, cell-based.
Test [3] in a line: Selectivity index, ratio of IC50 for mouse BALB/3T3 cells to IC50 for human MV411 cells.
For test [4], the system named is CCRF-CEM. Kind of test: Antiproliferative activity against human CCRF-CEM cells. The format is functional, cell-based.
In test [5] the test system is HL-60. Kind of test: Cell cycle arrest in human HL60 cells assessed as accumulation at G0/G1 phase at 1 to 3 ug/ml after 72 hrs by propidium iodide staining based flow cytometry. It counts as functional. The essentials: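 HL-60 seeded at 2 × 10^5 cells/mL 24 h before treatment, exposed 72 h to 1 or 3 µg/mL, with DMSO solvent and cisplatin controls. Cells fixed in 70% ethanol at −20°C, treated with RNase 8 µg/mL at 37°C for 1 h, stained 30 min with PI 50 µg/mL at 4°C. DNA content by flow cytometry; three independent experiments, mean ± SD.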

Test [6] concerns HL-60. Kind of test: Decrease in cyclin E expression in human HL60 cells at 1 ug/ml after 72 hrs by Western-blot analysis. The format is functional, cell-based. In a few lines:
(§1)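 HL-60 (2 × 10^5 cells/mL) treated 72 h at 1 µg/mL with DMSO control, then lysed in RIPA buffer with protease/phosphatase inhibitors. 100 µg protein resolved on 4–20% gels and transferred to nitrocellulose. Probed with rabbit primary antibody, fluorescein-linked anti-rabbit secondary, then anti-fluorescein–alkaline phosphatase with ECF substrate; fluorescence scanned. Densitometry normalized to actin, reported as fold change versus control.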

Test [7] relates to HL-60. Kind of test: Effect on Bcl-2 expression in human HL60 cells at 1 ug/ml after 72 hrs by Western-blot analysis. It counts as functional, cell-based. In a few lines:
as §1

Activity calls are given as the source filed them. The calls are words filed in the database; no cut-off is given here.

For the molecule `CCOC(=O)C1(C(=O)OCC)Cc2cc(OCc3ccccc3)cc(OCc3ccccc3)c2C=N1`, the half-maximal inhibitory concentration (IC50) in test [1] worked out at 9.6 µM; in test [2] it was 13.3 µM; in test [4], 0.7 µM. For the same molecule, the “Ratio IC50” value in test [3] is given as 0.6. Further, the outcome in test [5] and in test [6] was Active. For the same molecule, the outcome in test [7] was inactive.
